Experimental data taken from ChEMBL document CHEMBL5055631, “Antitumor properties of novel sesquiterpene lactone analogs as NFκB inhibitors that bind to the IKKβ ubiquitin-like domain (ULD)” (Eur J Med Chem, 2021).
Calls of active or inactive are those of the source. No cut-off for these calls is given here.

Experiments:
CCRF-CEM = experiment: Anticancer activity against human CCRF-CEM cells assessed as cell growth inhibition incubated for 48 hrs by sulforhodamine B assay; type: functional
HOP-92 = experiment: Anticancer activity against human HOP-92 cells assessed as cell growth inhibition incubated for 48 hrs by SRB method; type: functional
HL-60(TB) = experiment: Anticancer activity against human HL-60(TB) cells assessed as cell growth inhibition incubated for 48 hrs by SRB method; type: functional
NCI-H226 = experiment: Anticancer activity against human NCI-H226 cells assessed as cell growth inhibition incubated for 48 hrs by SRB method; type: functional
Method in brief: (§1)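 NCI-60 panel (DTP). Cells in RPMI 1640 with 5% FBS, 2 mM L-glutamine, seeded at 5,000–40,000 per well by doubling time and preincubated 24 h at 37 °C, 5% CO2. Time-zero plates TCA-fixed. DMSO stocks diluted in medium with gentamicin, tested at 100 μM, 10 μM, 1 μM, 0.1 μM and 10 nM for 48 h. Cells fixed with cold TCA, stained with SRB, absorbance read at 515 nm.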

NCI-H322M = experiment: Anticancer activity against human NCI-H322M cells assessed as cell growth inhibition incubated for 48 hrs by SRB method; type: functional; method in brief: as §1
KM12 = experiment: Anticancer activity against human KM12 cells assessed as cell growth inhibition incubated for 48 hrs by SRB method; type: functional; method in brief: as §1
SF-268 = experiment: Anticancer activity against human SF-268 cells assessed as cell growth inhibition incubated for 48 hrs by SRB method; type: functional; method in brief: as §1
SNB-75 = experiment: Anticancer activity against human SNB-75 cells assessed as cell growth inhibition incubated for 48 hrs by SRB method; type: functional
MDA-MB-435 = experiment: Anticancer activity against human MDA-MB-435 cells assessed as cell growth inhibition incubated for 48 hrs by SRB method; type: functional; method in brief: as §1
SK-MEL-28 = experiment: Anticancer activity against human SK-MEL-28 cells assessed as cell growth inhibition incubated for 48 hrs by SRB method; type: functional; method in brief: as §1
UACC-62 = experiment: Anticancer activity against human UACC-62 cells assessed as cell growth inhibition incubated for 48 hrs by SRB method; type: functional
Method in brief: (§2)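 NCI-60 panel, SRB assay. Cells grown in RPMI 1640 with 5% FBS and 2 mM L-glutamine, seeded at 5,000–40,000 cells/well depending on doubling time, and preincubated 24 h at 37 °C with 5% CO2. Time-zero plates were TCA-fixed. Compounds came from DMSO stocks and were tested at 100 μM, 10 μM, 1 μM, 0.1 μM and 10 nM for 48 h. Cells were fixed with cold TCA and stained with 0.4% SRB, and the dye was solubilized in 10 mM Tris base with A515 read.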

OVCAR-3 = experiment: Anticancer activity against human OVCAR-3 cells assessed as cell growth inhibition incubated for 48 hrs by SRB method; type: functional; method in brief: as §1
786-0 = experiment: Anticancer activity against human 786-0 cells assessed as cell growth inhibition incubated for 48 hrs by SRB method; type: functional; method in brief: as §1
TK-10 = experiment: Anticancer activity against human TK-10 cells assessed as cell growth inhibition incubated for 48 hrs by SRB method; type: functional; method in brief: as §2
MDA-MB-468 = experiment: Anticancer activity against human MDA-MB-468 cells assessed as cell growth inhibition incubated for 48 hrs by SRB method; type: functional; method in brief: as §1
OV-MD-231 [1] = experiment: Antiproliferative activity against human OV-MD-231 cells assessed as inhibition of cell proliferation at 0.5 to 5 uM measured over 4 to 5 days by bromodeoxyuridine incorporation assay; type: functional, cell-based; conditions: dose 0.5-5 µM, time 4-5 day
Method in brief: (§3)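 Seeded at 500–1000 cells/well, with treatment started one day after plating. Cells were exposed to a range of concentrations for 4–5 days, six wells per condition, and proliferation was read by BrdU incorporation ELISA. Data average two experiments of six technical replicates, and 2–4 biological replicates were run.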

TMD-231 = experiment: Antiproliferative activity against human TMD-231 cells assessed as inhibition of cell proliferation at 0.5 to 5 uM measured over 4 to 5 days by bromodeoxyuridine incorporation assay; type: functional, cell-based; conditions: dose 0.5-5 µM, time 4-5 day; method in brief: as §3
[2] = target: Inhibitor of nuclear factor kappa-B kinase subunit beta (Homo sapiens) (UniProt O14920); experiment: Inhibition of IKKbeta-mediated NFkappaB activation in human M9-ENL1 cells assessed as inhibition of phosphorylation of p65 at SER-536 residue at 2.5 to 10 uM by immunoblotting analysis; type: cell-based; conditions: dose 2.5-10 µM
Method in brief: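 Primary M9-ENL AML cells were exposed for 6 h to 2.5, 5.0 and 10 μM, with PTL as reference. Lysates were run on 8–10% SDS-PAGE and transferred to PVDF. Blots were blocked in 5% milk/TBST and probed for phospho-p65 (Ser536). Analyses were done in triplicate.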

SUM149PT = experiment: Antiproliferative activity against human SUM149PT cells assessed as inhibition of cell proliferation measured over 4 to 5 days by bromodeoxyuridine incorporation assay; type: functional, cell-based; method in brief: as §3
[3] = target: Transcription factor p65 (Homo sapiens) (UniProt Q04206); experiment: Inhibition of TNFalpha-induced phosphorylation of p65 in human SUM149PT cells at 2 uM by ELISA assay; type: cell-based
[4] = target: Transcription factor p65 (Homo sapiens) (UniProt Q04206); experiment: Inhibition of TNFalpha-induced p65 phosphorylation in human OV-MD-231 cells at 2 uM by ELISA assay; type: cell-based
[5] = target: Inhibitor of nuclear factor kappa-B kinase subunit alpha (Homo sapiens) (UniProt O15111); experiment: Inhibition of TNFalpha-induced IkKalpha in human SUM149PT cells at 0.5 to 2 uM by ELISA assay; type: cell-based; conditions: dose 0.5-2 µM
OV-MD-231 [6] = experiment: Inhibition of NFkB binding with DNA in human […] cells assessed as reduction in NFkB-DNA binding at 2 uM measured over 3 hrs by electrophoretic mobility shift assay; type: cell-based
Method in brief: (§4)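 Cells were exposed to 0.5 and 2.0 μM for 3 h. EMSA was run on whole-cell lysates with 32P-labelled probes carrying NF-κB binding sites, and an SP-1 probe served as the specificity control.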

[7] = target: Nuclear factor NF-kappa-B p100 subunit (Homo sapiens) (UniProt Q00653); experiment: Inhibition of NFkB binding with DNA in human SUM149PT cells assessed as reduction in NFkB-DNA binding at 2 uM measured over 3 hrs by electrophoretic mobility shift assay; type: cell-based; method in brief: as §4
Chain of Nuclear factor NF-kappa-B p100 subunit (Homo sapiens) (Q00653 whole entry): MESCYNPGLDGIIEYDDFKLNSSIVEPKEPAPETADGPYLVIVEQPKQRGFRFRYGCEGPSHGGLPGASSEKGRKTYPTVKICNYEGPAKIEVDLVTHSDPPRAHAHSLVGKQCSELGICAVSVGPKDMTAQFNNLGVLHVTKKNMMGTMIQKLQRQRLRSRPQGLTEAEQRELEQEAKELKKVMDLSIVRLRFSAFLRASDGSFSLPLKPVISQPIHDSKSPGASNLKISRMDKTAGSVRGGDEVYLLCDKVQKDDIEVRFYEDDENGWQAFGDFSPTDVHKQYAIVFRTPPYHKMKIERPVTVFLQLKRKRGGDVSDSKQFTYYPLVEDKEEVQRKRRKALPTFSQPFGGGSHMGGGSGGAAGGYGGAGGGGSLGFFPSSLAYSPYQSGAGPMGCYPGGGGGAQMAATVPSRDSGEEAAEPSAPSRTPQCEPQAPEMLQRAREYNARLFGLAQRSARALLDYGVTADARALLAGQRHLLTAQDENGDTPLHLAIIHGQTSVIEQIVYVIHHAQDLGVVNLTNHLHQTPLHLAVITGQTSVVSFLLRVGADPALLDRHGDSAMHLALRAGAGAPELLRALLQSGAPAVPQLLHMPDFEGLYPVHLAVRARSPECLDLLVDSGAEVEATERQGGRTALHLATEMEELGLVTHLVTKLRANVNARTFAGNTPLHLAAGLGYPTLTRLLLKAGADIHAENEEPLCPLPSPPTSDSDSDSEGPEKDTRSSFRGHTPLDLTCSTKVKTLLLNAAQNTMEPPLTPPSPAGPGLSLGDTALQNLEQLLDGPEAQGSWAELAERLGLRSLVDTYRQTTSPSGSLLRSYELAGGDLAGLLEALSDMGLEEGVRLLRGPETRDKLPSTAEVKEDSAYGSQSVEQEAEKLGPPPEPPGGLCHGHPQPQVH

Chain of Transcription factor p65 (Homo sapiens) (Q04206 whole entry): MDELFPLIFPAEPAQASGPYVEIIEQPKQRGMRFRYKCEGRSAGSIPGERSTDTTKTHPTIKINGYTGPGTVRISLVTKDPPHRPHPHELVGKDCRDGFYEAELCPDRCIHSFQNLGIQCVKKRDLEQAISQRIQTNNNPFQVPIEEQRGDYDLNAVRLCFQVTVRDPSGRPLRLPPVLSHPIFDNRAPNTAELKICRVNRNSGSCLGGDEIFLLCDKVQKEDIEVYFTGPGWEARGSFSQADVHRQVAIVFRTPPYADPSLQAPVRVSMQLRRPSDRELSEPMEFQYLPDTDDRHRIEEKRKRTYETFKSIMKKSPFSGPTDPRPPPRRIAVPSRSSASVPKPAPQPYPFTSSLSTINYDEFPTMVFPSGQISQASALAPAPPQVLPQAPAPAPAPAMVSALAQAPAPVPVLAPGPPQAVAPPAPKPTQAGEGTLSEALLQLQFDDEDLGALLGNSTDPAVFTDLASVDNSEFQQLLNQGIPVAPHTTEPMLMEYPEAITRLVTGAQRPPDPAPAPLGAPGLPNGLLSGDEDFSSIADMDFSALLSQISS
Chain of Inhibitor of nuclear factor kappa-B kinase subunit alpha (Homo sapiens) (O15111 whole entry): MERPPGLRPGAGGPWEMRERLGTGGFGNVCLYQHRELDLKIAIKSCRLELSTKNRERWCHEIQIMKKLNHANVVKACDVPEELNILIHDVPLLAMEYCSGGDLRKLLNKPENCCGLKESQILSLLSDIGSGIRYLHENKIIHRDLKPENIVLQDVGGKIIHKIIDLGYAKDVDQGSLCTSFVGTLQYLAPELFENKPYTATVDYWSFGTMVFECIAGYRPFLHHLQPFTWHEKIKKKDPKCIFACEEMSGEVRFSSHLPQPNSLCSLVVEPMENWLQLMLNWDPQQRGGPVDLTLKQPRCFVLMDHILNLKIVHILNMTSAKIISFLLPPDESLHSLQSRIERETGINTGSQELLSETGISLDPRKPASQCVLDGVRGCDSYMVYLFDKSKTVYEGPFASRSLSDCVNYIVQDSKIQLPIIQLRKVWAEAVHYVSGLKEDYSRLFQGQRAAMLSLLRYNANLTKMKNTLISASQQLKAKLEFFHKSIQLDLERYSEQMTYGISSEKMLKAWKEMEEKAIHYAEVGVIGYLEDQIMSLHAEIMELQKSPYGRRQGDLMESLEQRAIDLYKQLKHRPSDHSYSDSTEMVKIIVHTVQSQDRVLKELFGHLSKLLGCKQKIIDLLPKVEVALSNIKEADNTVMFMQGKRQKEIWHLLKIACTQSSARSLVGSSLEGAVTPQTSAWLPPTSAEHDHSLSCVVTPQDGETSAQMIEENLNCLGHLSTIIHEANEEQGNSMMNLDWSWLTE
Chain of Inhibitor of nuclear factor kappa-B kinase subunit beta (Homo sapiens) (O14920 whole entry): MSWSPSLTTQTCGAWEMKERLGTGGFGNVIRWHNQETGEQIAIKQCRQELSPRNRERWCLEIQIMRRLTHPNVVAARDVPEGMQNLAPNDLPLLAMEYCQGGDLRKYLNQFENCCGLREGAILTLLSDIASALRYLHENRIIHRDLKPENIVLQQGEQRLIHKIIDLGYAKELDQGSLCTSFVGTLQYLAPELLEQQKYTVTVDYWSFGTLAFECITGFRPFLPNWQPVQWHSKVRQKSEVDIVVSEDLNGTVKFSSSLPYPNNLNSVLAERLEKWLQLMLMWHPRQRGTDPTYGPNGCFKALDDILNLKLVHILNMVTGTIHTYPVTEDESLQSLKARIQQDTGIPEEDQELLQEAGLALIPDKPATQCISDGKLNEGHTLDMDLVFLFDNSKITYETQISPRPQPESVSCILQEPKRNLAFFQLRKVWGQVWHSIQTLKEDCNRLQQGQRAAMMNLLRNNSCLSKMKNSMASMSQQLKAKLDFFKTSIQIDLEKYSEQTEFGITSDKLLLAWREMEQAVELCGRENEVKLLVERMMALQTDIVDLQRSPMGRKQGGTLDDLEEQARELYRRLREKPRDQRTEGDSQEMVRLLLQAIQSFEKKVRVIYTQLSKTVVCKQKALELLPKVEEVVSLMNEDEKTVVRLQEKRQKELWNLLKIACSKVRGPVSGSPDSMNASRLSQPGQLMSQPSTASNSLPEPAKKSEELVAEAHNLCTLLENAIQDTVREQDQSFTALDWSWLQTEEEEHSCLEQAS

SMILES | GI50 (CCRF-CEM) | GI50 (HOP-92) | GI50 (HL-60(TB)) | GI50 (NCI-H226) | GI50 (NCI-H322M) | GI50 (KM12) | GI50 (SF-268) | GI50 (SNB-75) | GI50 (MDA-MB-435) | GI50 (SK-MEL-28) | GI50 (UACC-62) | GI50 (786-0) | GI50 (TK-10) | GI50 (MDA-MB-468) | further results
C=C1C(=O)O[C@H]2[C@H]1CC/C(COC(=O)NCc1cc(OC)cc(OC)c1)=C\CC[C@@]1(C)O[C@@H]21 | 0.47 µM | 1.42 µM | 1.69 µM | 2.02 µM | 4.72 µM | 2.8 µM | 2.46 µM | 1.99 µM | 1.99 µM | 1.66 µM | 1.2 µM | 1.6 µM | 1.59 µM | 0.58 µM | GI50 (OVCAR-3): 0.66 µM
C=C1C(=O)O[C@H]2[C@H]1CC/C(COC(=O)NCc1ccccc1OC)=C\CC[C@@]1(C)O[C@@H]21 | 0.48 µM | 1.49 µM | 1.61 µM | 2.11 µM | – | 3.53 µM | 2.2 µM | 2.44 µM | 1.7 µM | 1.71 µM | 1.84 µM | 2.45 µM | 1.38 µM | 0.66 µM | –
C=C1C(=O)O[C@H]2[C@H]1CC/C(COC(=O)NCCc1ccc(OC)cc1)=C\CC[C@@]1(C)O[C@@H]21 | 1.98 µM | 1.99 µM | 2.34 µM | 4.11 µM | 12.6 µM | 8.36 µM | 10.6 µM | 4.09 µM | 3.53 µM | 8.97 µM | 1.71 µM | 2.77 µM | 2.52 µM | 1.55 µM | –
C=C1C(=O)O[C@H]2[C@H]1CC/C(COC(=O)NCc1ccc(OC)cc1)=C\CC[C@@]1(C)O[C@@H]21 | 0.26 µM | 0.24 µM | 0.26 µM | 0.48 µM | – | 2.35 µM | 0.75 µM | 0.74 µM | 0.42 µM | 1.18 µM | 2.86 µM | 0.49 µM | 0.31 µM | 0.24 µM | inhibition (OV-MD-231 [1]): Active; inhibition (TMD-231): Active; inhibition [2]: inactive; IC50 (SUM149PT): < 1 µM; inhibition [3]: Active; inhibition [4]: Active; inhibition [5]: Active; inhibition (OV-MD-231 [6]): inactive; inhibition [7]: inactive
